Sampled rows, rich in hits. Any-hit rate of the full collection: about 8.2%.
HePTP inhibitor – inhibitors of human HePTP phosphatase, primary screen, biochemical, absorbance, leukemia target | actives 0.64% (n = 110,000) | Tyrosine-protein phosphatase non-receptor type 7 (Homo sapiens), P35236 | recombinant HePTP phosphatase activity, OD absorbance | inhibition, % at 20 µM; in the data active means inhibition above about 50%;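 further: plate controls were vehicle for no effect and reference inhibitor for full effect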
M1 antag – antagonists of rat M1 muscarinic receptor; Muscarinic acetylcholine receptor M1 (Rattus norvegicus), P08482; AID 628, 2007; actives 3.4% (n = 64,000); B-score at 10 µM; CHO-M1 cells, Fluo-4 calcium, ACh EC80 antagonist mode; active compounds read low;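 active means calcium fluorescence response, raw or row-and-column corrected B-score, differing from the plate sample mean either way at a set confidence level, mostly lower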
Target sequence (P08482 whole entry, looked up): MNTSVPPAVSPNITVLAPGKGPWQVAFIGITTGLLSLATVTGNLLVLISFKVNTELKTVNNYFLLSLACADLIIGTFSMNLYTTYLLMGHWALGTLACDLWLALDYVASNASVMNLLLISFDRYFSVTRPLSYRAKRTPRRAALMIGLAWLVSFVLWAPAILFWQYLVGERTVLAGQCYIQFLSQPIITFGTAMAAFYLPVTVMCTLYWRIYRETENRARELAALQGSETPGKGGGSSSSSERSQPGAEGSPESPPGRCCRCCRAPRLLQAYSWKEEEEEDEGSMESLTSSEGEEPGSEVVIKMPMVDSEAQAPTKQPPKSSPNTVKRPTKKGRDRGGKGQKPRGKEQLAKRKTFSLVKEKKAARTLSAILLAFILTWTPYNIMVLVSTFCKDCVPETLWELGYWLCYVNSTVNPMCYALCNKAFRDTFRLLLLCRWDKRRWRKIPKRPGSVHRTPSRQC
SF1 activator – activators of human SF-1, primary screen, cell-based, CHO-K1, Gal4-SF-1 LBD, luciferase luminescence | activation, % at 10 µM | Steroidogenic factor 1 (Homo sapiens), Q13285 | CHO-K1 Gal4-SF-1 LBD luciferase reporter; % increase over DMSO SF-1-specific signal | AID 522, 2006 | actives 1.9% (n = 65,000);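 active means activation above the mean activation of all tested compounds plus 3 SD, cut at about 50% in these data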
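System: CHO-K1 cells with Gal4–hSF-1 LBD chimera plus Gal4-driven luciferase; quantity: 4,000 CHO-K1 cells per well; compound: one dose, 10 µM compound, 1% DMSO; times: 20 h compound treatment, 37 °C; measured by: SteadyLite luciferase luminescence; read-out: percent activation versus DMSO; benchmarks: DMSO and mock-transfected background; replicates: one test per compound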
RORa activator – activators of orphan receptor RORA, primary screen, cell-based, luminescence; CHO-K1 Gal4-RORA LBD luciferase reporter; percent increase over mock-subtracted basal signal; activation, % at 10 µM; Nuclear receptor ROR-alpha (Homo sapiens), P35398; actives 1.5% (n = 65,000);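 active means activation above the mean of all tested compounds plus 3 SD, cut at about 49% in these data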;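 further: 0% = DMSO-treated RORA cells and 100% = added signal equal to DMSO minus mock-transfected cells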
D1 mod – D1 CRE-luciferase signal change, two-sided – cell-based, HEK293 D1, dopamine EC30, D1 allosteric modulator project, primary screen | dopamine EC30 potentiation; actives deviate in either direction | B-score at 10 µM | D(1A) dopamine receptor (Homo sapiens), P21728 | actives 5.9% (n = 58,000);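 active means luminescence count or its row- and column-corrected plate score outside the 99.7% band of the plate's sample wells, on either side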
M1 agonist – M1 muscarinic receptor agonists, primary screen, CHO-M1 cells, Fluo-4 calcium, agonist mode; B-score at 10 µM; Muscarinic acetylcholine receptor M1; actives 3% (n = 64,000); Fluo-4 calcium fluorescence; active compounds read high;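 active means fluorescence rise, raw or as B-score row- and column-corrected plate score, outside the 99.7% band of its plate's samples, either direction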
An asterisk follows results filed as active; x = no result shown.

SMILES	HePTP inhibitor	M1 antag	SF1 activator	RORa activator	D1 mod	M1 agonist
O=C(CN1CCCc2ccccc21)NC(=O)NCc1ccco1	6.1	-0.0319	8.1	3.9	0.885	0.0332
Cn1c(C(=O)NCCN2CCOCC2)cc2c(=O)n(C)c3ccccc3c21	8.3	0.397	-7.5	-15.2	-0.273	0.0953
CCC(C)c1ccc(O)c(N)c1 (stereo not given)	2.1	-0.0611	-14.2	1.1	-1.3	-0.435
O=C(CC(=O)c1ccccc1)Nc1ccc2c(c1)OCCO2	2.0	-0.00799	60.8*	10.3	-1.51	0.351
CCCCCCn1c(SCCOC)nc2c1c(=O)[nH]c(=O)n2C	-3.9	0.17	-18.9	-25.6	9.38*	-0.281
C=CCn1c(SCc2cc(=O)n3ccsc3n2)nc2scc(C3CC3)c2c1=O	-2.6	-0.268	-12.5	15.8	9.78*	0.0893
Cc1cc(C)c2nc3s/c(=C\c4ccc(-c5ccc(Cl)c(C(=O)O)c5)o4)c(=O)n3c2c1	89.7*	x	x	x	x	x
CCN(CC)C(=O)CSc1nnc2sc3ccccc3n12	-5.1	0.742	11.7	-17.9	-0.885	0.259
C=CCn1c(SCC(=O)NC2CCS(=O)(=O)C2)nc2scc(C3CC3)c2c1=O (stereo not given)	-9.0	-2.1	13.9	1.6	2.1	0.513
COCCNc1ncnc2c1cnn2-c1ccc(Cl)cc1	3.9	-1.05	68.0*	53.7*	x	0.885
CNC(=O)c1c(C)nc(SCC(=O)NCc2ccc(OC)cc2)c(C#N)c1-c1ccco1	9.8	-0.317	6.0	-6.3	-2.86*	0.302
Cc1c(C#N)c2nc3ccccc3n2c(=O)/c1=C/c1sc2ccccc2c1O	2.2	x	x	x	x	x
Oc1cccc(-c2nc3ccccc3s2)c1	-12.5	0.696	27.3	-21.8	-8.71*	0.0772
COc1ccc(Cl)cc1NC(=O)c1cc2nc(-c3ccccc3)cc(C)n2n1	103.3*	x	x	x	x	x
Nc1nc(-c2ccccc2)cc(N2CCOCC2)n1	105.5*	x	x	x	x	x
O=C1OC(c2ccc(Oc3ccccc3)cc2)=C/C1=C/c1ccco1	101.4*	x	x	x	x	x
COCCNc1nc2c(c(=O)n(C)c(=O)n2C)n1Cc1cccc(C(F)(F)F)c1	8.7	0.126	-27.3	-51.4	x	0.397
COC(=O)c1c(NC(=O)Cc2cccs2)sc2c1CCCC2	6.0	0.505	-0.2	9.5	2.74*	0.667
CCOC(=O)CNc1nc(-c2ccncc2)nc2ccccc12	7.1	-0.00197	0.9	-21.6	1.33	0.697
CCN(c1ccccc1)c1ncnc2c1cnn2-c1ccccc1	0.8	-0.0376	59.1*	59.3*	-0.259	0.452
O=C(Nc1nc2ccc(Cl)cc2s1)c1ccc(Br)o1	2.7	0.256	47.6	54.1*	-0.762	-0.301
CC(=O)NC1=NC(=O)/C(=C\c2ccc(-c3ccc(C(=O)O)cc3)o2)S1	103.5*	x	x	x	x	x
CCC1CCc2c(sc(NC(=O)c3ccc(Br)o3)c2C(=O)OC)C1 (stereo not given)	103.7*	x	x	x	x	x
CCOC(=O)Cn1c(=O)oc2cc(S(=O)(=O)NCCc3ccc(C)cc3)ccc21	-6.3	-0.699	x	x	x	-0.985
Cc1cc(C)c2c(n1)nn1c(N3CCN(c4ccccn4)CC3)cc(C)nc21	3.7	-0.996	-23.1	5.2	-0.808	-0.85
SMILES	HePTP inhibitor	M1 antag	SF1 activator	RORa activator	D1 mod	M1 agonist
CCOC(=O)c1sc(=S)n(C)c1N	4.0	-0.555	-0.7	8.7	4.53*	0.26
Cn1c(C(=O)NCCN2CCN(c3ccccc3F)CC2)cc2c(=O)n(C)c3ccccc3c21	13.3	-0.243	7.9	5.1	-3.72*	0.339
O=C(NCc1cccnc1)c1cccc(Cl)c1	-0.6	0.101	1.2	-9.2	-0.0496	0.821
CCn1c2ccccc2c2cc(/C=N/NC(=O)c3cccc([N+](=O)[O-])c3)ccc21	-17.2	x	x	x	x	x
Cc1cccc2nc(=S)n(C(=O)c3ccco3)n12	1.4	-0.326	41.8	56.0*	-0.0227	-0.487
CN(C)C(=O)CSc1nnc(C23CC4CC(CC(C4)C2)C3)o1	4.3	1.06	88.3*	18.3	0.12	0.358
Nc1cc(Cl)ccc1N1CCOCC1	6.8	-1.25	20.1	-6.7	x	-0.0607
COC(=O)CN(n1cnnc1)S(=O)(=O)c1ccc(C)cc1	12.9	0.109	-4.3	-15.7	-1.08	-0.329
Cc1ccc2c(CN3CCN(CCO)CC3)cc(=O)oc2c1	0.9	0.245	6.9	-5.8	0.00813	-0.414
O=C(Nc1cccc(-c2cn3ccsc3n2)c1)c1ccccc1	9.5	-0.732	26.6	48.8*	-1.18	0.471
Cc1cccc(NC(=O)c2cc3ccccc3c(=O)o2)n1	-1.4	x	64.6*	57.1*	-3.94	x
CCn1nnc(NC(=O)c2cc3ccccc3o2)n1	-1.2	3.35*	12.0	-7.2	-0.169	0.213
Cc1cc(C(=O)NCCC2=CCCCC2)c(C)o1	12.7	-0.19	46.3	18.9	-6.61*	0.972
COc1cccc(C(=O)OCn2nnc3ccccc3c2=O)c1OC	14.0	-0.398	6.0	20.6	5.16*	-0.395
COc1ccc(N2CCN(C(=O)CSc3ccccc3)CC2)cc1	-4.4	-0.561	-9.9	16.5	-0.0895	0.118
CCCS(=O)(=O)N1CCCC(C(=O)NC2CCCC(C)C2C)C1 (stereo not given)	3.7	-0.392	-2.2	18.6	-0.096	-0.476
CCOC(=O)c1cnn(-c2ncnc3c2oc2ccccc23)c1N	7.7	-0.195	27.0	9.1	-3.71*	-0.418
Cc1ccc(-c2cc(C(=O)NCc3cccnc3)no2)cc1	2.8	0.0328	22.3	13.5	0.0556	0.109
COc1cccc(/C=N/n2c(C)nc3ccccc3c2=O)c1O	3.9	-0.497	-1.7	1.6	0.727	1.61
c1ccc(-c2cc(N3CCOCC3)nc(-c3ccccc3)n2)cc1	4.0	-1.32	-1.6	7.0	x	-1.47
O=C(Nc1cnccn1)C1c2ccccc2Oc2ccccc21	5.8	-0.482	-1.8	-10.3	-0.853	-0.407
Cc1ccc(/C=C2/SC(=S)N(CCC(=O)O)C2=O)o1	-2.0	x	x	x	x	x
O=C(CCn1nnc(-c2cccs2)n1)NCc1ccccc1Cl	8.7	-0.00229	-11.4	0.9	-0.133	-1.08
O=C(c1cc(-c2cccc(O)c2)on1)N1CCCCC1	-4.0	-0.861	12.8	0.1	-4.79*	0.232

High-throughput results deposited in PubChem BioAssay by several laboratories.
